From ChEMBL document CHEMBL5338733, “Heterobifunctional Ligase Recruiters Enable pan-Degradation of Inhibitor of Apoptosis Proteins” (J Med Chem, 2023) come the findings set out here.

Active and inactive are the calls of the source. The rule behind the calls is not given here.

Common to all, as to assay type: cell-based
The target in experiment [1] is Protein cereblon/E3 ubiquitin-protein ligase XIAP (Homo sapiens) (UniProt P98170+Q96SW2). In words: PROTAC activity at CRBN/IAP in human MM1.S cells assessed as induction of XIAP degradation at 0.1 uM incubated for 3 hrs by diaPASEF-based proteomics analysis. In outline: (§1)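 MM.1S cells exposed to DMSO or 0.1 μM compound for 3 h, then washed with PBS and snap-frozen. Lysed in 8 M urea/EPPS pH 8.5 buffer. 50 μg protein reduced, alkylated, precipitated, then digested with LysC and trypsin. Analysed by diaPASEF on timsTOF Pro2. Missing values imputed from a Gaussian distribution; log2 fold change versus DMSO with limma statistics.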
Protein cereblon/E3 ubiquitin-protein ligase XIAP (Homo sapiens), sequence (P98170 whole entry, looked up): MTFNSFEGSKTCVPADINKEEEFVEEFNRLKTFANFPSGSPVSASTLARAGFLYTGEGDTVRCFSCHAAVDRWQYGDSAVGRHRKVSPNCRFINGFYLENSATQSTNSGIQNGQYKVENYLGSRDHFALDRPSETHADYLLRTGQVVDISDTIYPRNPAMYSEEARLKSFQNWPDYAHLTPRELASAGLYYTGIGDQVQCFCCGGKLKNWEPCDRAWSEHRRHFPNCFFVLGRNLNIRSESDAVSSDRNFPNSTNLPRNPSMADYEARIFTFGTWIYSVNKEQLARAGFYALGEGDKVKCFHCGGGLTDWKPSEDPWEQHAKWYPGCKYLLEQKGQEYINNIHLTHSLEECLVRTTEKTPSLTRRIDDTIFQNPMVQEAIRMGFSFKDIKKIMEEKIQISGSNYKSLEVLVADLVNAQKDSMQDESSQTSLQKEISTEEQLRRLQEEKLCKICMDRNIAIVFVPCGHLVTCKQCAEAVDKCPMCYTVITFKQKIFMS
Protein cereblon/E3 ubiquitin-protein ligase XIAP (Homo sapiens), sequence (Q96SW2 whole entry, looked up): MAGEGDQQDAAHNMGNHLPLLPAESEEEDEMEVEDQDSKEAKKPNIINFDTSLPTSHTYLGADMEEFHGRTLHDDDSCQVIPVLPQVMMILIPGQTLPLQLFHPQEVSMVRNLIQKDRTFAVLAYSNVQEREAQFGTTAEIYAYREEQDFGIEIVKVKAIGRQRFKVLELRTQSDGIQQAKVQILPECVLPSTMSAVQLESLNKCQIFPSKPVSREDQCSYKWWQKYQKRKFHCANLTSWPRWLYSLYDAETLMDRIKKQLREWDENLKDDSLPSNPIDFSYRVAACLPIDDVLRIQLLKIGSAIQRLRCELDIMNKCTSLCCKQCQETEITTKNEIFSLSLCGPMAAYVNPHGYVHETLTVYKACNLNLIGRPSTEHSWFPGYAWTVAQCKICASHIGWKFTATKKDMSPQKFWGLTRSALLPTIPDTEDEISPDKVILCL

The target in experiment [2] is Protein cereblon/Baculoviral IAP repeat-containing protein 2 (Homo sapiens) (UniProt Q13490+Q96SW2). In words: PROTAC activity at CRBN/IAP in human MM1.S cells assessed as induction of cIAP1 degradation at 100 nM incubated for 3 hrs by diaPASEF-based analysis. The essentials: as §1
Protein cereblon/Baculoviral IAP repeat-containing protein 2 (Homo sapiens), sequence (Q13490 whole entry, looked up): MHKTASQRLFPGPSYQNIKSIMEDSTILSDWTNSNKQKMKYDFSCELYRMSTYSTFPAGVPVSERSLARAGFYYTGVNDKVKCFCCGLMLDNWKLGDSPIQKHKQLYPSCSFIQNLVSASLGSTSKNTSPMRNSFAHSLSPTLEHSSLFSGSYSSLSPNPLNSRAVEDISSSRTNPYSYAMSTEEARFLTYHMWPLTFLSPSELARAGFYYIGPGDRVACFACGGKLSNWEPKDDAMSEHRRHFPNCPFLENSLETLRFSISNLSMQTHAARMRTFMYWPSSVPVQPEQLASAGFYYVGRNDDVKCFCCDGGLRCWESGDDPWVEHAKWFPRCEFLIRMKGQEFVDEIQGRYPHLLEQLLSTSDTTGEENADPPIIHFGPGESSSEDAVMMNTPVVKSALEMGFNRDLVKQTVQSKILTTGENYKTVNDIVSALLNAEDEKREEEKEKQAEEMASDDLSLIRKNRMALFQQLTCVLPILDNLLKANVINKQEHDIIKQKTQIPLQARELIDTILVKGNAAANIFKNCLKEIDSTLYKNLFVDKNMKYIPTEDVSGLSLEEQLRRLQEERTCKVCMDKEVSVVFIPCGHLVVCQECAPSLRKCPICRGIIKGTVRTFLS
Protein cereblon/Baculoviral IAP repeat-containing protein 2 (Homo sapiens), sequence (Q96SW2 whole entry, looked up): as the sequence (Q96SW2 whole entry, looked up) above
Experiment [3] has as its target Protein cereblon/Baculoviral IAP repeat-containing protein 3 (Homo sapiens) (UniProt Q13489+Q96SW2). In words: PROTAC activity at CRBN/IAP in human MM1.S cells assessed as induction of cIAP2 degradation at 100 nM incubated for 3 hrs by diaPASEF-based analysis. The essentials:
as §1

Experiment [4] deals with Protein cereblon-IAP (Homo sapiens) (UniProt P98170+Q13489+Q13490+Q96SW2). In words: PROTAC activity at CRBN/IAP in human MM1.S cells assessed as induction of CRBN degradation at 100 nM incubated for 3 hrs by diaPASEF-based analysis. In outline:
as §1

Experiment [5] has as its target Cereblon/Ikaros (Homo sapiens) (UniProt Q96SW2+Q13422). Description: PROTAC activity at CRBN/IKZF1 in human MM1.S cells assessed as induction of IKZF1 degradation at 100 nM incubated for 3 hrs by diaPASEF-based analysis. The essentials:
as §1

In experiment [6] the target is Protein cereblon/Zinc finger protein Aiolos (Homo sapiens) (UniProt Q96SW2+Q9UKT9). In words: PROTAC activity at CRBN/IKZF3 in human MM1.S cells assessed as induction of IKZF3 degradation at 100 nM incubated for 3 hrs by diaPASEF-based analysis. The essentials: as §1
Protein cereblon/Zinc finger protein Aiolos (Homo sapiens), sequence (Q96SW2 whole entry, looked up): as above
Protein cereblon/Zinc finger protein Aiolos (Homo sapiens), sequence (Q9UKT9 whole entry, looked up): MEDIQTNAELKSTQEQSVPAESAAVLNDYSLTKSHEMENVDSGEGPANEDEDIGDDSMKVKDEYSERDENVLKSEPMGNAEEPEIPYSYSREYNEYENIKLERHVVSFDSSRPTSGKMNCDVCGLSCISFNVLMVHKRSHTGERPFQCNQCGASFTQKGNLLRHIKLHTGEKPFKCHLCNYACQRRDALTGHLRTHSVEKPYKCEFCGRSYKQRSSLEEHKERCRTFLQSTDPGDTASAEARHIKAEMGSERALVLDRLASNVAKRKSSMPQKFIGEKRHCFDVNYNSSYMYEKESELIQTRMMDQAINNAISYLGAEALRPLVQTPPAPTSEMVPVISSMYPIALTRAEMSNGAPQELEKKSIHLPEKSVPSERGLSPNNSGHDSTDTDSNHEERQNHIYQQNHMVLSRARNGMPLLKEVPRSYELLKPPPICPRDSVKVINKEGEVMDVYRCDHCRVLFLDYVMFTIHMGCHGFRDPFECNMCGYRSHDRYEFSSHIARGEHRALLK
The target in experiment [7] is von Hippel-Lindau disease tumor suppressor (Homo sapiens) (UniProt P40337). In words: Induction of VHL degradation in human MM1.S cells at 100 nM incubated for 3 hrs by diaPASEF-based analysis. The essentials: as §1
von Hippel-Lindau disease tumor suppressor (Homo sapiens), sequence (P40337 whole entry, looked up): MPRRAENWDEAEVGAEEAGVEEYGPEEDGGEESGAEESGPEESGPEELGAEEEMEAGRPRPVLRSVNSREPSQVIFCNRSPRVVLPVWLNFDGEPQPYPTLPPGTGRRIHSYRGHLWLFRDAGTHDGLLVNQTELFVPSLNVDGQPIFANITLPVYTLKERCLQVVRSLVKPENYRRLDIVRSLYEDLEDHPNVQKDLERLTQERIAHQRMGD

Protein cereblon-IAP (Homo sapiens), sequence (P98170 whole entry, looked up): as the sequence (P98170 whole entry, looked up) above
Protein cereblon-IAP (Homo sapiens), sequence (Q13489 whole entry, looked up): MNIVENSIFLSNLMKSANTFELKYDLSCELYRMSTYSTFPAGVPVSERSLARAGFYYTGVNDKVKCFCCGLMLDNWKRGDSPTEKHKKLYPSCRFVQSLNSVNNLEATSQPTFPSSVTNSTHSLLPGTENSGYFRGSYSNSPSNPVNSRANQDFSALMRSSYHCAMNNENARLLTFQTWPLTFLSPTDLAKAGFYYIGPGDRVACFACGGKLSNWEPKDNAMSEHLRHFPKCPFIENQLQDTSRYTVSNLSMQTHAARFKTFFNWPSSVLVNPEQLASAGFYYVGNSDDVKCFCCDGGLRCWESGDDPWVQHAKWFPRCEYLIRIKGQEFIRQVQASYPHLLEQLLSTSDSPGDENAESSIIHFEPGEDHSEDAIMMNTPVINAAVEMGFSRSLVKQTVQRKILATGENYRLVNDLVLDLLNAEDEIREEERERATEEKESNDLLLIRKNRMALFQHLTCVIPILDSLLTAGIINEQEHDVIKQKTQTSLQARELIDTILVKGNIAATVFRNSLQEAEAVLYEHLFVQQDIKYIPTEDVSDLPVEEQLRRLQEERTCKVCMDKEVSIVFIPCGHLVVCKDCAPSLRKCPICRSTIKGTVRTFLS
Protein cereblon-IAP (Homo sapiens), sequence (Q13490 whole entry, looked up): as the sequence (Q13490 whole entry, looked up) above
Protein cereblon-IAP (Homo sapiens), sequence (Q96SW2 whole entry, looked up): as the sequence (Q96SW2 whole entry, looked up) above
Protein cereblon/Baculoviral IAP repeat-containing protein 3 (Homo sapiens), sequence (Q13489 whole entry, looked up): as the sequence (Q13489 whole entry, looked up) above
Protein cereblon/Baculoviral IAP repeat-containing protein 3 (Homo sapiens), sequence (Q96SW2 whole entry, looked up): as the sequence (Q96SW2 whole entry, looked up) above

As to `CN[C@@H](C)C(=O)N[C@H](C(=O)N1C[C@@H](Oc2cccc(OCCCCCCOCCCCCCOCCCCCCNc3cccc4c3C(=O)N(C3CCC(=O)NC3=O)C4=O)c2)C[C@H]1C(=O)N[C@@H]1CCCc2ccccc21)C1CCCCC1` (some centres not stated), the outcome in experiment [1] was Active. The outcome in experiment [2], in experiment [3], in experiment [4], in experiment [5], in experiment [6] and in experiment [7] was inactive.
